Bioassay records deposited in PubChem BioAssay by several laboratories.
Most compounds without a hit are left out; they make up all but 4.9% or so of the library.
NF-kB expr up: raises NF-kB expression in human neuronal cells; AID 1239; NF-kB reporter expression; active compounds read high; 1.6% of 190,000 active; fold change at 12.5 µM; in the data active = fold change above about 3.3
APP 5'UTR act: APP 5'UTR luciferase reporter activation | SH-SY5Y APP 5'UTR luciferase reporter, luminescence; zero percent = DMSO vehicle wells | activation, % at 2 µM | 1% of 190,000 active | AID 1276;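 active = activation above a set limit, based on mean plus 3 SD of controls, cut at about 140% in these data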
STAT1 activator: activators of IFN-gamma induced STAT1 signaling. NIH 3T3 STAT1-luciferase reporter, luminescence; 100% = IFN-gamma alone, no compound. activation (% of control), % at 5.5 µM. 2.6% of 200,000 active. AID 932;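 active = activation above the screen-wide mean activation plus 3 SD, cut at about 130% in these data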
STAT1 blocker: reduces IFN-gamma driven STAT1 reporter signal; NIH 3T3 STAT1-luciferase reporter, luminescence; inhibition, % at 5.5 µM; 0.35% of 200,000 active;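 active = inhibition above a set limit, the mean inhibition across all tested compounds plus 3 SD, cut at about 34% in these data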
STAT3 blocker: STAT3 signaling inhibition; U3A cells, IL-6 STAT3-luciferase reporter, luminescence; host cell line lacks STAT1; inhibition, % at 5.5 µM; 0.89% of 190,000 active;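 active = inhibition above the mean inhibition across all screened compounds plus 3 SD, cut at about 44% in these data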
STAT3 activator: increases IL-6 driven STAT3 reporter signal; 0.91% of 190,000 active; activation (% of control), % at 5.6 µM; AID 871; U3A cells, IL-6 STAT3-luciferase reporter, luminescence; 100% = signal with IL-6 EC80 alone;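 active = activation above the screen-wide mean of compound activation plus 3 SD, cut at about 130% in these data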
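Material: STAT3-luciferase reporter U3A cells. Controls: IL-6-treated wells, 100% activation. Read-out: % activation versus median of IL-6-stimulated wells. Probe or stimulus: IL-6 stimulus at 33 ng/mL final. Timing: compound 1 h, then IL-6 6 h at 37 °C. Signal: reporter luminescence signal.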
Numbers stand for hits; i = inactive; nt = not tested or not shown.

SMILES	NF-kB expr up	APP 5'UTR act	STAT1 activator	STAT1 blocker	STAT3 blocker	STAT3 activator
O=C(Oc1ccc2ccccc2c1Br)N1CCCCCC1	i	172	135	i	i	i
CC(=O)Oc1c(C(=O)c2nnc(C)o2)c(=O)n(C)c2ccccc12	i	i	i	i	i	i
COc1ccc(CNC(=O)CNC(=O)c2c(C)nn(C)c2Cl)cc1	i	i	i	i	i	i
COc1ccc(-c2noc(CCC(=O)O)n2)cc1	i	i	i	i	i	i
N#Cc1ccc(-c2nnnn2-c2ccc3c(c2)OCO3)cc1	i	i	i	i	i	i
O=C(NCCc1ccccc1)C1CCCN1S(=O)(=O)c1ccccc1 (centres undefined)	i	i	i	i	i	i
CCC(Sc1nc(N)cc(N)n1)C(=O)O (centres undefined)	i	i	i	i	i	i
CCOC(=O)c1cc(-c2ccc(F)cc2)n(CCC(=O)NC2CCN(Cc3ccccc3)CC2)c1C	3.7	i	i	i	i	i
Cc1nc2scc(-c3ccc(C(C)(C)C)cc3)c2c(=O)n1N	i	i	i	i	i	i
O=C(Oc1oc(-c2ccco2)nc1C=Nc1ccccc1)c1ccoc1	i	i	i	i	i	i
Cc1cc2nnc(SCC(=O)N(C)C3CCS(=O)(=O)C3)n2c2ccccc12 (centres undefined)	i	i	i	i	i	i
CCCc1cc(C(=O)NNC(=S)Nc2cccc(C)c2)cs1	i	i	142	i	i	i
Cc1ccc(NC(=S)N(Cc2ccc(Cl)cc2)Cc2ccc(C(=O)O)cc2)cc1Cl	i	i	i	i	i	i
COc1ccc2[nH]c3ccccc3c2c1	i	i	i	i	i	i
O=C(N=C1SCC(=O)N1c1ccccc1Cl)c1ccccc1	i	i	i	i	i	i
COc1ccc(NC(=O)c2ccsc2NC(C)=O)cc1	i	i	i	i	i	i
OC(COc1ccccc1)CSc1ncn[nH]1 (centres undefined)	i	i	i	i	i	i
O=C1C2C3C=CC(CC3)C2C(=O)N1/N=C/c1c[nH]c2ccccc12 (centres undefined)	i	i	137	i	i	i
CC(C)(C)C(=O)N1CCc2cc(-c3csc(N)n3)ccc21	i	i	i	37.4	84.7	i
O=C(NC1CCCCCC1)c1ccc2nc3cc(Cl)ccc3c(=O)n2c1	i	i	i	i	i	i
O=C(c1ccccc1)N1CCN(Cc2c[nH]c3ccccc23)CC1	i	i	i	i	i	i
Cn1nnnc1SCC(=O)Nc1nc2c(s1)CCCC2	3.97	i	143.0	i	i	i
COc1ccc(NC(=S)Nn2cnnc2)cc1OC	i	i	i	i	i	i
Clc1cccc(/C=N/Nc2nc(Cl)nc3ccccc23)c1	i	nt	144.8	i	i	i
CCOc1cc(CNC2CCCC2)ccc1OCc1ccccc1Cl	i	i	i	i	i	i
SMILES	NF-kB expr up	APP 5'UTR act	STAT1 activator	STAT1 blocker	STAT3 blocker	STAT3 activator
CCN(CC)c1ccc(/C=N/NC(=S)NC)c(O)c1	5.86	i	i	i	i	i
Cc1cc2nc(-c3cccnc3SCC(=O)NC(C)C)[nH]c2cc1C	i	i	i	i	i	i
O=C(O)c1ccc(Cl)c(S(=O)(=O)Nc2ccc3cn[nH]c3c2)c1	i	i	i	i	i	135
CC(=O)NC1=NN(C(C)=O)C(c2ccc(C)cc2)S1 (centres undefined)	i	i	i	i	i	i
CC(=O)/C(=N\Nc1ccccc1)Sc1nncn1C	i	i	i	i	i	i
CC(=O)Nc1cccc(-c2csc(N)n2)c1	nt	i	i	i	i	i
Cc1ccc(-c2cn3c(n2)SCC3)cc1	4.1	i	141	i	i	i
CC12CCC(C(=O)Nc3nc4ccc(Br)cc4s3)(OC1=O)C2(C)C (centres undefined)	i	i	137.9	i	i	i
CCC(C(=O)OCC(=O)c1ccc2c(c1)NC(=O)CO2)c1ccccc1 (centres undefined)	i	i	i	i	i	i
COc1ccc(OCC(=O)Nc2ccc(N3CCN(C(=O)c4ccco4)CC3)cc2)cc1	i	i	i	i	i	i
COc1ccc(-c2coc3cc(OC)cc(O)c3c2=O)cc1	5.5	155	143	i	i	i
C/C(=N/OC(=O)C1CC1)c1cc(-c2ccc(Cl)cc2)no1	i	i	136	i	i	i
COc1ccc2c(c1OC)C(=O)N1c3ccccc3C(=O)N(c3ccccc3)C21 (centres undefined)	i	i	i	52.8	49.0	i
COc1cc2nc(C3CCC3)nc(N3CCN(c4ccccc4OC)CC3)c2cc1OC	i	i	i	i	i	i
Cc1ccc(C)n1NC(=O)c1ccccc1[N+](=O)[O-]	i	i	i	i	i	i
COc1ccc(-c2nc3ccccn3c2C=O)cc1	i	i	143	i	i	i
COc1ccc(CNC(=O)c2ccc3c(=O)n(CCCN4CCCC4=O)c(=S)[nH]c3c2)cc1	i	i	i	i	i	i
O=C(CSc1nnc2ccccn12)Nc1cccc(-c2nc3ccccc3s2)c1	i	137	136	i	i	i
O=C(Nc1nc2ccccc2[nH]1)c1ccccc1[N+](=O)[O-]	i	i	136	i	i	i
O=C(O)c1cccc(NC(=O)c2ccc(Cl)c(S(=O)(=O)N3CCCCCC3)c2)c1	i	i	i	39	53	i
O=c1c2cc(NC(=S)NCc3ccccn3)ccc2nc2n1CCCCC2	i	i	i	i	i	i
Cc1ccsc1/C=C/C(=O)O	i	i	i	i	i	i
CCn1cnc2sc(C(=O)Oc3cccc(C)c3)c(C)c2c1=O	i	i	132	i	i	i
Cc1cc(C(=O)Nc2cccc(C(=O)O)c2)c(C)o1	i	i	i	i	i	i
COC(=O)c1ccc(C)c(NS(=O)(=O)c2ccc(OC)cc2)c1	3.99	i	i	i	i	i
SMILES	NF-kB expr up	APP 5'UTR act	STAT1 activator	STAT1 blocker	STAT3 blocker	STAT3 activator
Cc1ccc(NC(=O)c2noc3c2CCC3)cc1C	8.3	182	i	i	i	i
CCCCNC(=O)N(C)c1nc2ccccc2s1	i	i	133	i	i	i
C/C(CC(=O)NC1CCCC1)=N\NC(=O)Cc1csc(N)n1	i	i	i	i	i	i
O=C(NCCN1CCOCC1)c1cc2cc([N+](=O)[O-])ccc2s1	i	i	i	i	i	i
O=C(Nc1ccc2c(c1)OCCO2)c1c(F)cccc1F	4	i	i	i	i	i
CC1CCc2nc(NC(=O)c3ccco3)sc2C1 (centres undefined)	i	i	i	43	97	i
COc1ccc(N2C(=O)c3ccccc3NC23CCC(C)CC3)cc1 (centres undefined)	i	i	i	i	i	i
C=CCNC(=S)NC(=O)c1oc2ccccc2c1C	i	i	134	i	i	i
COC(=O)c1ccc(NC(=S)NCCC2=CCCCC2)cc1	i	i	i	i	i	i
CCOC(=O)N1CCN(C(=O)c2ccc3c(c2)sc2nc(-c4ccccc4)cn23)CC1	i	i	144.6	i	i	i
Cc1ccccc1NC(=S)NNC(=O)c1csc2c1CCC(C)C2 (centres undefined)	i	180.0	i	i	i	i
